Experimental data: ChEMBL document CHEMBL4513216, “Probing the Open Global Health Chemical Diversity Library for Multistage-Active Starting Points for Next-Generation Antimalarials” (ACS Infect Dis, 2020)

Test: Toxicity liver stage against HepG2, at 10uM
Format: cell-based
Parameters: test concentration 10 uM, cell line HepG2-A16-CD81EGFP
Conditions: human, HepG2-A16-CD81EGFP cells; read-out: INHIBITION
In short: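 Uninfected HepG2-A16-CD81EGFP cells, 3 × 10^3 per well, 1536-well, plated on prespotted compound at 10 μM final, parasite-free screening media added to match infected plates; puromycin 10 μM positive, DMSO 0.5% negative; run in parallel with 48 h PbLuc assay at 37 °C, 5% CO2; viability by CellTiter-Glo luminescence, normalized to controls.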

CCOC(=O)C(C)Nc1cccc(COCc2ccco2)c1 (stereo not given)
cytotoxicity at 10 µM: 2.1%

COc1c(F)ccc(C(=O)N2CC[C@H](CO)[C@@H](O)C2)c1F
cytotoxicity at 10 µM: -3.85%

CCOc1ccc(S(=O)(=O)NC(=O)CC2CCCO2)cc1 (stereo not given)
cytotoxicity at 10 µM: -16.3%

Nc1nc(CCC(=O)N2C[C@@H](CN3CCCC3)C[C@H](CO)C2)n[nH]1
cytotoxicity at 10 µM: -0.445%

COCCN1C(=O)CC(N2CCN(c3ccccc3)CC2)C1=O (stereo not given)
cytotoxicity at 10 µM: 1.22%

Cc1nc(C2CN(Cc3ccccc3C)CCO2)no1 (stereo not given)
cytotoxicity at 10 µM: -1.51%

CN(CC1(O)CCCCC1)C1CCCN(Cc2noc(C3CC3)n2)C1 (stereo not given)
cytotoxicity at 10 µM: -17.3%

CN1CCN(c2nsc(-c3cccnc3)c2C#N)CC1
cytotoxicity at 10 µM: 0.916%

Cn1cc(S(=O)(=O)N2CCC(OCCCc3ccccc3)C2)cn1 (stereo not given)
cytotoxicity at 10 µM: 8.93%

Cc1nnc(C2CCN(C(=O)c3ccc(-n4cccc4)cc3)CC2)s1
cytotoxicity at 10 µM: 6.4%

O=C1N(Cc2ccccc2F)CCCC12CCN(C1CCSCC1)C2 (stereo not given)
cytotoxicity at 10 µM: 0.0366%

COc1ncc(NS(=O)(=O)c2ccc(F)cc2F)cn1
cytotoxicity at 10 µM: -3.96%

CN1CCOC(CNCCOc2cccc(C#N)c2)C1 (stereo not given)
cytotoxicity at 10 µM: 7.56%

Cc1cc(CN(C)C(=O)NC2CCN(Cc3ccccn3)CC2)no1
cytotoxicity at 10 µM: -17.4%

CC(C)CCNC(=O)c1c(-n2cnnn2)sc2c1CCCC2
cytotoxicity at 10 µM: 8.79%

NC(=O)c1cccc(C2CCN(c3ncccn3)CC2)n1
cytotoxicity at 10 µM: 0.00505%

O=C(NCCO)Nc1cccc(Cl)c1SC(F)F
cytotoxicity at 10 µM: 5.98%

CN(C)S(=O)(=O)N1CCC2(COCc3cnc(-c4cccnc4)nc32)C1 (stereo not given)
cytotoxicity at 10 µM: -115%

Clc1ccc(C2(NCc3noc(C4CC4)n3)CCCC2)cc1
cytotoxicity at 10 µM: 13.3%

COc1ccc2c(ccn2CC(=O)NC[C@@H]2CCCN3CCCC[C@H]23)c1
cytotoxicity at 10 µM: -4.56%

O=C(Cc1ccccn1)N1CCN2C[C@H](Oc3cncnc3)C[C@H]2C1
cytotoxicity at 10 µM: -73%

CCC(=O)N1CCC(NC2CCSCC2)C1 (stereo not given)
cytotoxicity at 10 µM: 2.85%

CC(=O)N1CCCC2(C1)CN(C(=O)Cc1ccccc1)CCO2 (stereo not given)
cytotoxicity at 10 µM: -83.9%

CN(C)CC(=O)N1C[C@H]2CCC[C@@]2(COc2ccccn2)C1
cytotoxicity at 10 µM: 3.88%

COCCN1C(=O)[C@]2(CC[C@@H]3CN(C(=O)NCC(C)C)C[C@@H]32)N=C1C
cytotoxicity at 10 µM: -11.8%

CC(C)c1ccc(S(=O)(=O)NC2CCN(CC(F)(F)F)C2)cc1 (stereo not given)
cytotoxicity at 10 µM: 9.19%

Cc1cccc(C(=O)Nc2ccc(OC3CCN(C)CC3)cc2)c1
cytotoxicity at 10 µM: -26.1%

CCN(Cc1noc(CC(C)C)n1)Cc1ccccc1C(=O)O
cytotoxicity at 10 µM: -51.6%

CC(C)COC(C)C(=O)NCCNS(C)(=O)=O (stereo not given)
cytotoxicity at 10 µM: -5.26%

O=C(c1cnccn1)N1CC(S(=O)(=O)c2ccc(Cl)cc2)C1
cytotoxicity at 10 µM: -2.3%

CCCc1cc(=O)[nH]c2nnc(SCC(=O)OCC)n12
cytotoxicity at 10 µM: 10.8%

O=C(Cn1nc(C(F)(F)F)c(Br)c1C1CC1)N1CCOCC1
cytotoxicity at 10 µM: -0.614%

CNS(=O)(=O)c1ccc(CNC(=O)Nc2ccccn2)s1
cytotoxicity at 10 µM: -9.11%

CCCS(=O)(=O)NCC(C)(O)c1ccsc1 (stereo not given)
cytotoxicity at 10 µM: -1.7%

Cn1nccc1CNC(=O)Nc1cc(C(F)(F)F)c[nH]c1=O
cytotoxicity at 10 µM: 1.04%

Cn1cc(C2CCCN2Cc2csc(C(C)(C)C)n2)cn1 (stereo not given)
cytotoxicity at 10 µM: -4.87%

Cc1ocnc1C(=O)N1CCC(c2nccn2Cc2ccncc2)CC1
cytotoxicity at 10 µM: -8.26%

COCCN1C[C@@H]2OCCN(c3ccnc(N(C)C)n3)[C@@H]2C1
cytotoxicity at 10 µM: -118%

c1ccc(NC[C@@H]2CCC[C@@H]3CN(Cc4nccs4)C[C@@H]32)nc1
cytotoxicity at 10 µM: -108%

Cc1cc(CN(C)c2nc(-c3ccco3)nc3c2CCN(C)CC3)on1
cytotoxicity at 10 µM: 9.34%

CCOC1COC2(CCN(CC3CC3)CC2)C1 (stereo not given)
cytotoxicity at 10 µM: -106%

COc1cccc(CC(=O)N2CCC(c3ccn4nccc4n3)CC2)c1
cytotoxicity at 10 µM: -3.79%

Cn1cc(C(=O)CC2CCCN2C(=O)c2cccc3ncccc23)cn1 (stereo not given)
cytotoxicity at 10 µM: 6.19%

CCOC(=O)COc1nc(CC(C)C)c2c(c1C#N)CCC2
cytotoxicity at 10 µM: -5.72%

COCC(=O)NCc1ccc(-c2ncncc2C(=O)N(C)C)cc1
cytotoxicity at 10 µM: 3.02%

Cc1nonc1CN(C)Cc1cnn(-c2ccc(Cl)cc2)c1
cytotoxicity at 10 µM: -16.3%

CN1CCN(S(=O)(=O)c2ccc(Cl)c(Cl)c2)c2cnccc21
cytotoxicity at 10 µM: 5.57%

Cn1ccnc1CN(CCO)Cc1ccc(C(F)(F)F)cc1
cytotoxicity at 10 µM: -17.3%

CCCOc1ccc(CN)c(OC(F)F)c1
cytotoxicity at 10 µM: -41.7%

CCc1nc(C)sc1CN1C[C@@H](C)[C@@](C)(O)C1
cytotoxicity at 10 µM: -1.47%

Cc1nc2ccccc2n(Cc2nnnn2C2CC2)c1=O
cytotoxicity at 10 µM: -10.3%

O=S(=O)(c1cccc(F)c1)N1C[C@H]2CC[C@@H](C1)N(Cc1ccccc1)C2
cytotoxicity at 10 µM: -3.03%

CCOCCNC1(c2ccc(Cl)cc2)CCOCC1
cytotoxicity at 10 µM: -3.75%

CCc1nc(C)c(C(C)N(C)CCc2ccncc2)s1 (stereo not given)
cytotoxicity at 10 µM: 23.5%

O=C(NCc1nc2ccccc2[nH]1)c1cnn2c1OCCC2
cytotoxicity at 10 µM: 0.0962%

COc1ccc(-c2cn[nH]c2)cc1CNC1CCCC1
cytotoxicity at 10 µM: -45.3%

c1csc(CN2CCO[C@H]3[C@H](OCCN4CCCC4)CC[C@@H]32)n1
cytotoxicity at 10 µM: -7.32%

O=C1NCC(CN2CCc3onc(-c4ccc(C(F)(F)F)cc4)c3C2)O1 (stereo not given)
cytotoxicity at 10 µM: 2.02%

Cc1cscc1C(=O)Nc1cncnc1N(C)C
cytotoxicity at 10 µM: 0.137%

Cc1ccc(S(=O)(=O)NC(=O)c2cccc(OCC(N)=O)c2)s1
cytotoxicity at 10 µM: -9.55%

Cc1cnn(CC2CCCCN2CCS(C)(=O)=O)c1 (stereo not given)
cytotoxicity at 10 µM: -13.7%

CCc1cnc(N2CC[C@@H]3CN(CCC(C)C)S(=O)(=O)[C@@H]3CC2)nc1
cytotoxicity at 10 µM: 2.38%

CCN(C(=O)CS(=O)(=O)c1cc(OC)c(OC)cc1C)C1CC1
cytotoxicity at 10 µM: -3.91%

CCc1noc(CN(C)C2CCN(c3sccc3C#N)C2=O)n1 (stereo not given)
cytotoxicity at 10 µM: 7.73%

CCn1ccc(-c2nnc(SCC(=O)NCC(C)C)n2CC)n1
cytotoxicity at 10 µM: 5.44%

CCCn1nc2c(cc1=O)CN(Cc1cc(C)on1)CC2
cytotoxicity at 10 µM: -13.9%

CCCNC(=O)c1nn(CC)cc1NC(=O)c1c(C)nn(C)c1C
cytotoxicity at 10 µM: -7.95%

COc1ccccc1CC(=O)NS(=O)(=O)c1ccc(C#N)cc1
cytotoxicity at 10 µM: -10.4%

O=C(C1CC1)N1CCC2(CC1)OCCO2
cytotoxicity at 10 µM: 1.75%

CCCN1CCN(C(=O)c2cc[nH]n2)[C@H]2CS(=O)(=O)C[C@H]21
cytotoxicity at 10 µM: 2.29%

COCC1CC2(CCN(C(=O)c3cccn3C)CC2)CN1C(C)C (stereo not given)
cytotoxicity at 10 µM: -14.2%

N#Cc1ccc(OC[C@]23COC[C@H]2CN(c2ncccn2)C3)nc1
cytotoxicity at 10 µM: -1.84%

Cc1cc(C2CCCN2Cc2cc(-c3ccco3)on2)on1 (stereo not given)
cytotoxicity at 10 µM: 1.6%

c1coc(CN2CCO[C@H]3[C@@H](OCC4CC4)CC[C@@H]32)c1
cytotoxicity at 10 µM: 6.68%

Cc1ccc(N2CCCC(NCc3cccc4c3OCCO4)C2)nn1 (stereo not given)
cytotoxicity at 10 µM: -1.69%

Cc1nc(NCCN2CCCC2=O)cc(C2CN(C(C)C)CCO2)n1 (stereo not given)
cytotoxicity at 10 µM: 3.88%

Clc1cc(CN2CCCC2Cn2cncn2)c2ncccc2c1 (stereo not given)
cytotoxicity at 10 µM: 1.28%

COc1ccc(-c2n[nH]c(C)c2CC(=O)NCC2CCOCC2)cc1
cytotoxicity at 10 µM: -4.28%

Cc1ncccc1-c1cc2cccnc2n1CCCNC(=O)C(C)(C)C
cytotoxicity at 10 µM: 12.8%

O=C(CC1CCN(CCc2ccccc2)CC1)NC1CCOCC1
cytotoxicity at 10 µM: 3.31%

Nc1cc(CCCNC(=O)NC2CC2)nn1-c1ccccc1
cytotoxicity at 10 µM: 1.54%

CCOC(=O)c1cnn(-c2cc(C)ccn2)c1N
cytotoxicity at 10 µM: 11.3%

CC(C)(O)c1cn(C2CCN(C(=O)CCc3ccncc3)CC2)nn1
cytotoxicity at 10 µM: -5.32%

O=C(c1cnc2n1CCN(Cc1ccccc1)C2)N1CCCC1
cytotoxicity at 10 µM: -73.9%

c1cc(CN2CCOCC3(C2)CN(Cc2nccs2)CCO3)ccn1 (stereo not given)
cytotoxicity at 10 µM: 2.14%

Cn1cc(C2CCCN2C(=O)CCCOc2ccc(F)cc2)cn1 (stereo not given)
cytotoxicity at 10 µM: -17.8%

Cc1ccnc(C(NC(=O)c2ccc(O)nc2C)C2CC2)n1 (stereo not given)
cytotoxicity at 10 µM: -5.3%

CNC(=O)CCN(C)CC1(c2ccc(Br)cc2)CC1
cytotoxicity at 10 µM: -12.5%

c1nc2c(c(C3CC3)n1)CCN(Cc1ccc3c(c1)OCO3)CC2
cytotoxicity at 10 µM: -17.1%

CCCN1CCC2(CC1)COc1ccccc1S(=O)(=O)N(CC1CC1)C2
cytotoxicity at 10 µM: -3.43%

O=C(NCCO)Nc1c(F)cc(F)cc1-c1ccccc1
cytotoxicity at 10 µM: -1.99%

O=C(Nc1ccc(F)cc1F)Nc1c[nH]c(=O)[nH]c1=O
cytotoxicity at 10 µM: -3.55%

CCc1ccc(S(=O)(=O)Nc2ccn(CC(=O)OC)n2)cc1
cytotoxicity at 10 µM: 7.22%

CN1CCN(CCCOc2ccccc2CN2C[C@H]3CC[C@H]2C3)CC1
cytotoxicity at 10 µM: -7.88%

COC(=O)c1cc2c(=O)[nH]c(=O)n(CCc3ccccc3)c2nc1C
cytotoxicity at 10 µM: -4.74%

O=C(NCCN1CCOCC1)c1cc(-c2ccc(Cl)s2)[nH]n1
cytotoxicity at 10 µM: -6.58%

O=C(c1ccc(-c2ccc(O)nc2)s1)N1CCCCC1
cytotoxicity at 10 µM: 3.35%

Cc1noc(C)c1CN1CCC2(CC1)C(c1ccccc1)CC(=O)N2C (stereo not given)
cytotoxicity at 10 µM: -105%

CCCS(=O)(=O)c1ccc(N2CCN(Cc3ccccc3)CC2)nn1
cytotoxicity at 10 µM: -5.93%

FC(F)(F)COCCN1CCN(c2ccc3nncn3n2)CC1
cytotoxicity at 10 µM: -7.77%

CCn1c(C2CCNCC2)nn(CCCc2ccccc2)c1=O
cytotoxicity at 10 µM: 1.4%

NC(=O)C1CCN(C(=O)NCCNc2ccccn2)CC1
cytotoxicity at 10 µM: -12.8%

c1ccc(Cc2nnc(CN3CCCC3Cn3cccn3)o2)cc1 (stereo not given)
cytotoxicity at 10 µM: -11.7%

Cc1ccc(C(=O)Nc2cnn(CC(=O)NC3CCCC3)c2)c(=O)[nH]1
cytotoxicity at 10 µM: -4.09%

O=C(c1cnc(C2CC2)s1)N1CCCC(n2cccn2)C1 (stereo not given)
cytotoxicity at 10 µM: -13.9%

CS(=O)(=O)N1CC[C@]2(O)CCN(c3ccnc(N)n3)C[C@@H]2C1
cytotoxicity at 10 µM: 21%

Cc1ccccc1CC(=O)NCc1cnc(CC2CCN(C)CC2)cn1
cytotoxicity at 10 µM: -1.25%

Cc1cc(C(F)(F)F)nc(CCNc2nc(C)nc3sccc23)n1
cytotoxicity at 10 µM: 9.46%

CC(C)N1C(=O)C[C@H]2[C@@H]1CCN2C(=O)c1ccco1
cytotoxicity at 10 µM: -99%

Cc1n[nH]cc1CNCC(c1ccsc1)N(C)C (stereo not given)
cytotoxicity at 10 µM: 3.05%
